Test results published in article PMC3158460 (Molecular cell, 2011).
Residues, ends and D or L forms follow the SMILES beside them.

Experiments:
[1] = biological target: T1, LGN TPR repeats (Mus musculus, UniProt Q8VDU0); conditions: fit of the LGN TPR0-7/NuMA fluorescence polarization binding curve; Fig. 2C
T1 sequence (Q8VDU0 22-357): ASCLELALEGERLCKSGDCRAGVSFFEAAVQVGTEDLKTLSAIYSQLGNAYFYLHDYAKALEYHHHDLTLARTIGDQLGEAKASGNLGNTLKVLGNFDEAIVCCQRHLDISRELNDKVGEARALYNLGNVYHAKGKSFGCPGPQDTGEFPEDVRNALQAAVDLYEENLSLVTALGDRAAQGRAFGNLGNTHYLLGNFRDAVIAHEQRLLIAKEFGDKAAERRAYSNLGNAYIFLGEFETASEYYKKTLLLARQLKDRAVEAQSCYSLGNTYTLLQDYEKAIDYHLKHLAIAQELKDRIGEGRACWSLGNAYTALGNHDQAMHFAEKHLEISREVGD
Outline: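 Fluorescence polarization at 25 °C using a fluorimeter with an automated polarizer. A FITC-labeled human NuMA peptide (~1 μM) was titrated with mouse LGN TPR0-7 in 50 mM Tris pH 8.0, 100 mM NaCl, 1 mM DTT, 1 mM EDTA. The LGN fragment was expressed from a modified pET32a vector in E. coli BL21(DE3) at 16°C and purified by Ni2+-NTA then size-exclusion chromatography.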

[2] = biological target: FITC-labeled NuMA peptide (aa 1886-1912) (human) (UniProt Q14980); experiment: fluorescence polarisation + ITC
[3] = biological target: mInsc22 (aa 19-40), peptide of the fluorescence assays (mouse); experiment: fluorescence polarisation
[4] = biological target: Mud peptide (Drosophila); experiment: fluorescence polarisation
[5] = biological target: NuMA_C (1898-1912) (human) (UniProt Q14980); experiment: fluorescence polarisation
[6] = biological target: NuMA_N (1885-1898) (human) (UniProt Q14980); experiment: fluorescence polarisation
[7] = biological target: mInsc38 (aa 20-57) (mouse); experiment: fluorescence polarisation

**Q.** Which “Hill coefficient of LGN/NuMA binding curve” value [1] does the source give for `CC[C@H](C)[C@H](NC(=O)[C@H](CCCNC(=N)N)NC(=O)[C@H](CC(N)=O)NC(=O)[C@H](Cc1c[nH]c2ccccc12)NC(=O)[C@H](CC(=O)O)NC(=O)[C@H](CC(=O)O)NC(=O)[C@H](CC(C)C)NC(=O)[C@H](CCC(N)=O)NC(=O)[C@H](CCC(=O)O)NC(=O)[C@@H]1CCCN1C(=O)[C@H](CCC(=O)O)NC(=O)[C@H](CC(=O)O)NC(=O)[C@H](CCC(N)=O)NC(=O)[C@H](CS)NC(=O)[C@@H](NC(=O)CNC(=O)[C@H](CCSC)NC(=O)[C@H](Cc1ccc(O)cc1)NC(=O)[C@H](Cc1ccccc1)NC(=O)[C@H](CO)NC(=O)[C@@H](N)CC(N)=O)[C@@H](C)O)C(=O)N[C@@H](C)C(=O)N[C@@H](CCC(=O)O)C(=O)N[C@@H](CC(C)C)C(=O)N[C@@H](CCC(N)=O)C(=O)N[C@@H](CCC(N)=O)C(=O)N[C@@H](CCCNC(=N)N)C(=O)O` [NuMA] (H-NSFYMGTCQDEPEQLDDWNRIAELQQR-OH; N-terminus and C-terminus assumed) here?
**A.** The value was ~2.0.

**Q.** LGN (aa 15-479) (domain or fragment) was tested. Which Kd [2] did it give?
**A.** The Kd was 0.06 µM.

**Q.** LGN (aa 27-350) (domain or fragment) was tested. Which fold decrease in NuMA binding (against the longer LGN fragments) [2] did it give?
**A.** Its fold decrease in NuMA binding (against the longer LGN fragments) is 200 fold.

**Q.** How did the fold decrease in binding affinity (against LGN TPR0-7) [3] turn out when “LGN TPR4-7 (aa 191-350) (domain or fragment)” was run?
**A.** The fold decrease in binding affinity (against LGN TPR0-7) was 10 fold.

**Q.** Which Kd [4] does the source give for LGN(15-350) (domain or fragment) here?
**A.** The Kd was 0.23 µM.

**Q.** What about the Kd [5] of the same compound?
**A.** Its Kd is 67.1 µM.

**Q.** What about the Kd [6] of the same compound?
**A.** The Kd was 31.7 µM.

**Q.** And the Kd [7]?
**A.** The Kd was 0.047 µM.
